# Results taken from ChEMBL document CHEMBL5131379 (J Med Chem, 2021).
# Active and inactive are the calls of the source. No cut-off for these calls is given here.
# How the values were obtained:
# [1] = in vitro; conditions: human, MRC9 cells
# [2] = test system: MV4-11; assay: Induction of apoptosis in human MV4-11 cells at 0.5 uM assessed as increase in cleaved caspase-3 level measured after 6 hrs by Western blot analysis
# [3] = test system: MV4-11; assay: Induction of apoptosis in human MV4-11 cells assessed as early apoptotic cells at 4 uM measured after 18 hrs by Annexin V-FITC/propidium iodide staining based FACS flow cytometry (reference value: 2.23%); type: functional
# [4] = test system: MV4-11; assay: Induction of apoptosis in human MV4-11 cells at 0.5 uM assessed as increase in cleaved caspase-3 level measured after 6 hrs by Western blot analysis; type: functional, cell-based
# How it was run: (§1)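 Protein was measured by BCA and run on a 4–20% SDS gel, then transferred to nitrocellulose and blocked in 5% milk. Primary antibodies were incubated overnight at 4 °C, with HSC70 as loading control. HRP secondaries were used with ECL detection.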
# [5] = test system: MV4-11; assay: Induction of apoptosis in human MV4-11 cells assessed as late apoptotic cells at 4 uM measured after 18 hrs by Annexin V-FITC/propidium iodide staining based FACS flow cytometry (reference value: 7.49%); type: functional
# [6] = test system: MV4-11; assay: Induction of apoptosis in human MV4-11 cells assessed as viable cells at 2 uM measured after 18 hrs by Annexin V-FITC/propidium iodide staining based FACS flow cytometry (reference value: 83.23%); type: functional; conditions: read-out: Activity
# [7] = test system: MV4-11; assay: Induction of apoptosis in human MV4-11 cells at 0.5 uM assessed as increase in cleaved PARP-1 level measured after 6 hrs by Western blot analysis; type: functional, cell-based
# How it was run: as §1
# [8] = molecular target: T1, Protein deacetylase HDAC6 (Homo sapiens) (UniProt Q9UBN7); assay: Inhibition of HDAC6 in human MV4-11 cells assessed as increase in acetylated alpha-tubulin incubated for 6 hrs by Western blot analysis; type: cell-based
# T1 sequence (whole entry): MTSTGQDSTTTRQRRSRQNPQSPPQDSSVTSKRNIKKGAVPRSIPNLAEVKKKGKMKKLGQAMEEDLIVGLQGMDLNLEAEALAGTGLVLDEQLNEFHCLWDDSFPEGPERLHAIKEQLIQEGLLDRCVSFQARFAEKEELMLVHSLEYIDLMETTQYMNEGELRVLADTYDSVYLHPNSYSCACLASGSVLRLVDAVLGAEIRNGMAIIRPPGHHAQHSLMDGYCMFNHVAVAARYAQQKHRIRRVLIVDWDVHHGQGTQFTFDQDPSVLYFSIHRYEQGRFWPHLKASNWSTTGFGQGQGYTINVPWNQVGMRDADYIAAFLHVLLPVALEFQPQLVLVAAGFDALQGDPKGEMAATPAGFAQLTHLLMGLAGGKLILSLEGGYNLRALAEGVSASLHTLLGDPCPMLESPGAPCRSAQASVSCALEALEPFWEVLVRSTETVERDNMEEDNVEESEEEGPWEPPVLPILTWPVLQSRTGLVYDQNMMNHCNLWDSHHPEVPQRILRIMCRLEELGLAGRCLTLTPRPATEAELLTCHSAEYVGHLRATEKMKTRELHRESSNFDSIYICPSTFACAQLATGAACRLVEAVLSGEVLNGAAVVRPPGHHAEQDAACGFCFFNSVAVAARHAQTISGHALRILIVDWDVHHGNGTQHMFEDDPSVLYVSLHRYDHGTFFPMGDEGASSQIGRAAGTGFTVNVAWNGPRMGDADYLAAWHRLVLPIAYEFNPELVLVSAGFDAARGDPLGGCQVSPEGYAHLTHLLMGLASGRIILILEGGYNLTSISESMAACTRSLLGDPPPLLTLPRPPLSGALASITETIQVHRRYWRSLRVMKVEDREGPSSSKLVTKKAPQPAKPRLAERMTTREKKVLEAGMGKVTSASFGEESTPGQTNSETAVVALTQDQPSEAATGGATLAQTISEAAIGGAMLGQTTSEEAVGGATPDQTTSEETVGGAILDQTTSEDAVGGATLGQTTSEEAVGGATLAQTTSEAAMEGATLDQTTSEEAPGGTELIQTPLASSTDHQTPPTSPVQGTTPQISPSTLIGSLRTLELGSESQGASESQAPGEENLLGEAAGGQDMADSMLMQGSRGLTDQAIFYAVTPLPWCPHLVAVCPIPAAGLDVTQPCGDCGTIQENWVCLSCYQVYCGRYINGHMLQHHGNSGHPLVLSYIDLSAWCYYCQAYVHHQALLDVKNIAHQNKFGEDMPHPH
# How it was run: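 Protein quantified by BCA, run on 4–20% SDS gel, blotted to nitrocellulose. Probed overnight at 4 °C for acetylated α-tubulin and acetylated H3 (Lys18), HSC70 as loading control. HRP secondaries, ECL detection.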
# [9] = test system: MV4-11; assay: Induction of apoptosis in human MV4-11 cells assessed as viable cells at 0.5 uM measured after 18 hrs by Annexin V-FITC/propidium iodide staining based FACS flow cytometry (reference value: 83.23%); type: functional; conditions: read-out: Activity
# [10] = test system: MV4-11; assay: Induction of apoptosis in human MV4-11 cells assessed as late apoptotic cells at 0.5 uM measured after 18 hrs by Annexin V-FITC/propidium iodide staining based FACS flow cytometry (reference value: 7.49%); type: functional
# [11] = test system: MV4-11; assay: Induction of apoptosis in human MV4-11 cells assessed as early apoptotic cells at 1 uM measured after 18 hrs by Annexin V-FITC/propidium iodide staining based FACS flow cytometry (reference value: 2.23%); type: functional
# [12] = molecular target: T1, Protein deacetylase HDAC6 (Homo sapiens); assay: Binding affinity to HDAC6 (unknown origin) assessed as residence time
# [13] = test system: MV4-11; assay: Induction of apoptosis in human MV4-11 cells assessed as late apoptotic cells at 2 uM measured after 18 hrs by Annexin V-FITC/propidium iodide staining based FACS flow cytometry (reference value: 7.49%); type: functional
# [14] = test system: MV4-11; assay: Induction of apoptosis in human MV4-11 cells assessed as early apoptotic cells at 2 uM measured after 18 hrs by Annexin V-FITC/propidium iodide staining based FACS flow cytometry (reference value: 2.23%); type: functional
# [15] = test system: MV4-11; assay: Induction of apoptosis in human MV4-11 cells assessed as early apoptotic cells at 0.25 uM measured after 18 hrs by Annexin V-FITC/propidium iodide staining based FACS flow cytometry (reference value: 2.23%); type: functional
# [16] = test system: MV4-11; assay: Induction of apoptosis in human MV4-11 cells assessed as viable cells at 4 uM measured after 18 hrs by Annexin V-FITC/propidium iodide staining based FACS flow cytometry (reference value: 83.23%); type: functional; conditions: read-out: Activity
# [17] = test system: MV4-11; assay: Induction of apoptosis in human MV4-11 cells assessed as viable cells at 0.25 uM measured after 18 hrs by Annexin V-FITC/propidium iodide staining based FACS flow cytometry (reference value: 83.23%); type: functional; conditions: read-out: Activity
# [18] = test system: MV4-11; assay: Induction of apoptosis in human MV4-11 cells assessed as late apoptotic cells at 1 uM measured after 18 hrs by Annexin V-FITC/propidium iodide staining based FACS flow cytometry (reference value: 7.49%); type: functional
# [19] = test system: MV4-11; assay: Induction of apoptosis in human MV4-11 cells assessed as late apoptotic cells at 0.25 uM measured after 18 hrs by Annexin V-FITC/propidium iodide staining based FACS flow cytometry (reference value: 7.49%); type: functional
# [20] = test system: MV4-11; assay: Induction of apoptosis in human MV4-11 cells assessed as early apoptotic cells at 0.5 uM measured after 18 hrs by Annexin V-FITC/propidium iodide staining based FACS flow cytometry (reference value: 2.23%); type: functional
# [21] = molecular target: T1, Protein deacetylase HDAC6 (Homo sapiens); assay: Inhibition of HDAC6 in human HeLa cells assessed as increase in acetylated alpha tubulin level incubated for 6 hrs by immunofluorescent assay; type: cell-based
# How it was run: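 HeLa cells (DMEM, 10% FBS, 37 °C, 5% CO2) seeded subconfluent; inhibitor added after 24 h, increasing doses for 6 h. Fixed in 4% formaldehyde, permeabilised with 1% Triton X-100, blocked in 5% BSA. Stained for acetylated α-tubulin and acetylated histone H3 (Lys18), DAPI counterstain. Intensity from imaging, n = 3, two-way ANOVA with Tukey test.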
# [22] = molecular target: Histone deacetylase 1 (Homo sapiens) (UniProt Q13547); assay: Inhibition of HDAC1 in human MV4-11 cells assessed as acetylation of histone H3 incubated for 6 hrs by Western blot analysis; type: cell-based
# How it was run: as §1
# [23] = Cytotoxicity against human MRC9 cells assessed as reduction in cell growth incubated for 72 hrs by Cell titer-blue assay; type: toxicity, cell-based
# Histone deacetylase 1 (Homo sapiens), sequence (Q13547 whole entry): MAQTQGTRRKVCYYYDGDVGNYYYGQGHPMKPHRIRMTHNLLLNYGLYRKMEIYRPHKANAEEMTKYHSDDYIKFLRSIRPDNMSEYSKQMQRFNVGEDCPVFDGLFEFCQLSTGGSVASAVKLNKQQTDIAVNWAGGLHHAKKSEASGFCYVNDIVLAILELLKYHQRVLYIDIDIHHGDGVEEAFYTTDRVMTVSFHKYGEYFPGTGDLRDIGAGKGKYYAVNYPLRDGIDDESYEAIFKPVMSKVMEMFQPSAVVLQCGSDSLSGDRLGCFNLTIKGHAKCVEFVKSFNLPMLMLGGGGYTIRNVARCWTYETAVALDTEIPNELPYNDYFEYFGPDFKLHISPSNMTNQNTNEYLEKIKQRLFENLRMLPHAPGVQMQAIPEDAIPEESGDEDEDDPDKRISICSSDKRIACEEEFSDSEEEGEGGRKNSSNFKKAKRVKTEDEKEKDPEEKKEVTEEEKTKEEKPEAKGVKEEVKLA
structure (smiles),measurement,setting,value
O=C(NO)c1ccc(CN(C2CC2)S(=O)(=O)c2c(F)c(F)c(Cl)c(F)c2F)cc1,IC50 at 72 h,[1],> 30 µM
O=C(NO)c1ccc(CN(C2CC2)S(=O)(=O)c2cc(F)c(F)c(F)c2F)cc1,Activity,[2],Active
same,Activity,[3],24.37%
same,Activity,[4],Active
same,Activity,[5],19.18%
same,viability at 2 µM,[6],8.34%
same,Activity,[7],Active
same,inhibition,[8],Active
same,viability at 0.5 µM,[9],49.5%
same,Activity,[10],17.58%
same,Activity,[11],18.12%
same,TIME,[12],0.386 h
same,Activity,[13],19.6%
same,Activity,[14],24.39%
same,Activity,[15],6.73%
same,viability at 4 µM,[16],7.61%
same,viability at 0.25 µM,[17],70.6%
same,Activity,[18],22.3%
same,Activity,[19],13.93%
same,Activity,[20],15.26%
same,IC50 at 72 h,[1],> 20 µM
same,inhibition,[21],Active
O=C(NO)c1ccc(CN(C2CC2)S(=O)(=O)c2c(F)cc(F)c(Cl)c2F)cc1,IC50 at 72 h,[1],> 20 µM
O=C(NO)c1ccc(CN(C2CC2)S(=O)(=O)c2c(F)cc(F)cc2F)cc1,IC50 at 72 h,[1],> 20 µM
O=C(NO)c1ccc(CN(C2CC2)S(=O)(=O)c2c(F)c(Cl)c(F)c(Cl)c2F)cc1,IC50 at 72 h,[1],> 50 µM
O=C(NO)c1ccc(CN(C2CC2)S(=O)(=O)c2cc(F)c(F)c(F)c2)cc1,IC50 at 72 h,[1],> 25 µM
O=C(CCCCCCNC(=O)c1cnc(N(c2ccccc2)c2ccccc2)nc1)NO [RICOLINOSTAT],IC50 at 72 h,[1],> 20 µM
CC(C)N(Cc1ccc(C(=O)NO)cc1)S(=O)(=O)c1c(F)c(F)c(F)c(F)c1F,IC50 at 72 h,[1],> 10 µM
O=C(NO)c1ccc(CN(C2CC2)S(=O)(=O)c2ccc(F)cc2)cc1,IC50 at 72 h,[1],> 50 µM
CN(Cc1ccc(C(=O)NO)cc1)S(=O)(=O)c1c(F)c(F)c(F)c(F)c1F,IC50 at 72 h,[1],> 30 µM
O=C(CCCCCCNC(=O)c1cnc(N(c2ccccc2)c2ccccc2Cl)nc1)NO [CITARINOSTAT],inhibition,[22],Active
same,inhibition,[8],Active
same,IC50 at 72 h,[23],> 30 µM
same,IC50 at 72 h,[1],> 30 µM
O=C(NO)c1ccc(CN(C2CC2)S(=O)(=O)c2c(F)c(F)cc(F)c2F)cc1,IC50 at 72 h,[1],> 15 µM
O=C(NO)c1cccc(CN(C2CC2)S(=O)(=O)c2c(F)c(F)c(F)c(F)c2F)c1,IC50 at 72 h,[1],> 50 µM
O=C(NO)c1ccc(CNC(=O)c2c(F)c(F)c(F)c(F)c2F)cc1,IC50 at 72 h,[1],> 50 µM
O=C(NO)c1ccc(CN(C2CC2)S(=O)(=O)c2c(F)c(F)c(F)c(F)c2F)cc1,IC50 at 72 h,[1],> 20 µM
O=C(NO)c1ccc(CNS(=O)(=O)c2c(F)c(F)c(F)c(F)c2F)cc1,IC50 at 72 h,[1],> 25 µM
